Values after ≈ are worked out from the molar mass of the structure shown.
Key:
[1] = test system: Mycolicibacterium smegmatis; assay: Antibacterial activity against Mycobacterium smegmatis mc2 155 assessed as inhibition of bacterial growth incubated upto 3 weeks hrs by resazurin dye based double-dilution method; type: functional; conditions: mc2 155, 504 h
Outline: (§1)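 Double-dilution broth MIC. Media: M. smegmatis, Mueller-Hinton; M. abscessus, 7H9 + 0.05% Tween80 + 0.4% glycerol; mc²6230, 7H9 + 0.05% tyloxapol, 0.5% glycerol, 10% OADC, 0.2% casamino acids, 24 µg/mL pantothenate; other mycobacteria, 7H9 + 0.05% Tween80, 0.4% glycerol, 10% ADC. Inoculum from agar set to 0.5 McFarland, then diluted 1:100.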

Mycobacterium avium = assay: Antibacterial activity against Mycobacterium avium ATCC 25921 assessed as inhibition of bacterial growth incubated upto 3 weeks hrs by resazurin dye based double-dilution method; type: functional; conditions: ATCC 25921, 504 h; outline: as §1
[2] = test system: Mycobacterium tuberculosis; assay: Potentiation of kanamycin-induced antibacterial activity against Mycobacterium tuberculosis K204 assessed as kanamycin MIC incubated for 1 day followed by kanamycin addition for 6 days and by Alamar blue assay; type: functional; conditions: K204, 168 h, time 7 day
Outline: (§2)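 Mtb in 7H9 + 10% ADC, 0.05% Tween 80, 0.4% glycerol at 37 °C. Inoculum adjusted to OD600 0.2, diluted 1:25. Cells preincubated 24 h at 37 °C with compound (100 µL of 200 µM solution). KAN then added: H37Rv at 2.5 and 1.25 µg/mL; K204 at 10, 5, 2.5, 1.25 µg/mL. Incubated 6 days, AlamarBlue added, colour read at 24 and 48 h. MIC = lowest KAN with no colour change. At least twice in duplicate.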

[3] = test system: Mycobacterium tuberculosis; assay: Antibacterial activity against Mycobacterium tuberculosis H37Ra ATCC NRS22 assessed as inhibition of bacterial growth incubated upto 3 weeks hrs by resazurin dye based double-dilution method; type: functional; conditions: H37Ra ATCC NRS22, 504 h; outline: as §1
[4] = test system: Mycobacteroides abscessus; assay: Antibacterial activity against Mycobacterium abscessus ATCC 19977 assessed as inhibition of bacterial growth incubated upto 3 weeks hrs by resazurin dye based double-dilution method; type: functional; conditions: ATCC 19977, 504 h; outline: as §1
N-acetyltransferase Eis = target: T1, N-acetyltransferase Eis (Mycobacterium tuberculosis (strain ATCC 25618 / H37Rv), UniProt P9WFK7); assay: Inhibition of Mycobacterium tuberculosis Eis assessed as Eis-mediated kanamycin acetylation preincubated for 10 mins followed by substrate addition and measured for 2 to 5 mins using acetyl-CoA as substrate in presence of kanamycin by UV-Vis spectroscopy analysis
T1 sequence (P9WFK7 whole entry): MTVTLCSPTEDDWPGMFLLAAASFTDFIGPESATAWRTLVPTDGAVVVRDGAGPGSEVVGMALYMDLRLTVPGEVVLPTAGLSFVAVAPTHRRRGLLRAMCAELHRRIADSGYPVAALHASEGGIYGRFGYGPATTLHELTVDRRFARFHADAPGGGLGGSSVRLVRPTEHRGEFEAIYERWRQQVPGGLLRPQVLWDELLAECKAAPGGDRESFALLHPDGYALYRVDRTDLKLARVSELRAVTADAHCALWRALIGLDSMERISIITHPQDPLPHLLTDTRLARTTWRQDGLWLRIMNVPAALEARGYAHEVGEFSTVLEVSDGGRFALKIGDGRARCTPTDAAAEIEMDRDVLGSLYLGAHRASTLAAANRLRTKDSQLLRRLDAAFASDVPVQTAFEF
Outline: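 Recombinant Eis (1 µM) mixed with KAN (400 µM) in 50 mM Tris-HCl pH 8.0 and preincubated 10 min with 5-fold serially diluted inhibitor (10% DMSO in buffer). Reaction started with AcCoA and DTNB (2 mM each, as added). Absorbance read every 30 s for 20 min. Initial rates (first 2-5 min) fitted to Hill plot for IC50. At least triplicate.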

[5] = test system: Mycobacterium tuberculosis; assay: Potentiation of kanamycin-induced antibacterial activity against Mycobacterium tuberculosis H37Rv assessed as kanamycin MIC incubated for 1 day followed by kanamycin addition for 6 days and by Alamar blue assay; type: functional; conditions: 168 h, time 7 day; outline: as §2
[6] = test system: Mycobacterium intracellulare; assay: Antibacterial activity against Mycobacterium intracellulare ATCC 13950 assessed as inhibition of bacterial growth incubated upto 3 weeks hrs by resazurin dye based double-dilution method; type: functional; conditions: ATCC 13950, 504 h; outline: as §1
[7] = Metabolic stability in human liver microsomes at 2 to 4 uM incubated for 30 mins by LC-MS/MS analysis; type: ADME, Microsome; conditions: dose 2-4 µM, read-out: Stability
[8] = Metabolic stability in mouse liver microsomes at 2 to 4 uM incubated for 30 mins by LC-MS/MS analysis; type: ADME, Microsome; conditions: dose 2-4 µM, read-out: Stability
[9] = test system: Mycolicibacterium smegmatis; assay: Synergistic antibacterial activity against Mycobacterium smegmatis mc2 155 assessed as fold reduction in MIC value at 8 ug/ml in presence of clarithromycin by checkerboard assay; type: functional; conditions: dose 8 µg/ml
[10] = test system: Mycolicibacterium smegmatis; assay: Synergistic antibacterial activity against Mycobacterium smegmatis mc2 155 assessed as fold reduction in MIC value at 8 ug/ml in presence of spectinomycin by checkerboard assay; type: functional; conditions: dose 8 µg/ml

Row | Compound | MIC [1] [µM] | MIC (Mycobacterium avium) [µM] | MIC [2] [µg/mL] | MIC [3] [µM] | MIC [4] [µM] | IC50 (N-acetyltransferase Eis) [µM] | MIC [5] [µg/mL] | MIC [6] [µM] | remaining at 0.5 h [7] [%] | remaining at 0.5 h [8] [%] | fold change (FC) [9] | fold change (FC) [10]
1 | COc1ccc(C(=O)CCCN2CCC(O)(c3ccc(Br)cc3)CC2)cc1 | > 62.5 | 62.5 (≈ 27 µg/mL) | > 10 | 31.3 (≈ 13.5 µg/mL) | > 62.5 | 5.6 | ≤ 1.25 | > 62.5 |  |  |  | 
2 | O=C(CCCN1CC=C(c2ccc(Cl)cc2)CC1)c1ccc(F)cc1 | > 62.5 | 31.3 (≈ 11.2 µg/mL) |  | 7.8 (≈ 2.79 µg/mL) | > 62.5 | 0.56 |  | 15.6 (≈ 5.58 µg/mL) | 30 | 90 |  | 
3 | Cc1ccc(S(=O)(=O)N2CCC(O)(c3ccc(Cl)cc3)CC2)cc1 | > 62.5 | > 62.5 |  | > 62.5 | > 62.5 | > 200 |  | > 62.5 |  |  |  | 
4 | O=C(CCCN1CCC(c2ccc(Cl)cc2)CC1)c1ccc(F)cc1 | > 62.5 | > 62.5 |  | 62.5 (≈ 22.5 µg/mL) | > 62.5 | 1.1 |  | 31.3 (≈ 11.3 µg/mL) |  |  |  | 
5 | COc1ccc(C(=O)CCCN2CCC(O)(c3ccc(F)cc3)CC2)cc1 | > 62.5 | > 62.5 | > 10 | > 62.5 | > 62.5 | 42 | ≤ 1.25 | > 62.5 |  |  |  | 
6 | O=C(CCCN1CCC(O)(c2ccc(F)cc2)CC1)c1ccc(Br)cc1 | > 62.5 | 62.5 (≈ 26.3 µg/mL) | 10 | 31.3 (≈ 13.2 µg/mL) | > 62.5 | 6.6 | ≤ 1.25 | 62.5 (≈ 26.3 µg/mL) |  |  |  | 
7 | O=C(CCCN1CCC(O)(c2ccc(Cl)cc2)CC1)c1ccccc1 | > 62.5 | 62.5 (≈ 22.4 µg/mL) | > 10 | 62.5 (≈ 22.4 µg/mL) | > 62.5 | 5.3 | ≤ 1.25 | > 62.5 |  |  |  | 
8 | O=C(CCCN1CCCCC1)c1ccc(F)cc1 [PRIMAPERONE] | > 62.5 | > 62.5 |  | > 62.5 | > 62.5 | 0.62 |  | > 62.5 |  |  |  | 
9 | CCc1ccc(C(=O)CCCN2CCC(O)(c3ccc(Cl)cc3)CC2)cc1 | 15.6 (≈ 6.02 µg/mL) | 62.5 (≈ 24.1 µg/mL) |  | 15.6 (≈ 6.02 µg/mL) | 62.5 (≈ 24.1 µg/mL) | 40 |  | 15.6 (≈ 6.02 µg/mL) |  |  |  | 
10 | NNC(=O)c1ccncc1 [ISONIAZID] | 3.9 (≈ 0.535 µg/mL) | 62.5 (≈ 8.57 µg/mL) |  | ≤ 1 | > 62.5 |  |  | 3.9 (≈ 0.535 µg/mL) |  |  |  | 
11 | O=C(CCCN1CCC(O)(c2ccc(Br)cc2)CC1)c1ccccc1 | > 62.5 | > 62.5 | 10 | 62.5 (≈ 25.1 µg/mL) | > 62.5 | 2.2 | ≤ 1.25 | > 62.5 |  |  |  | 
12 | N=C(N)NCCCC(=O)c1ccc(F)cc1 | > 62.5 | > 62.5 |  | 31.3 (≈ 6.99 µg/mL) | > 62.5 | 1.1 |  | > 62.5 |  |  |  | 
13 | O=C(CCCN1CC=C(n2c(=O)[nH]c3ccccc32)CC1)c1ccc(F)cc1 [DROPERIDOL] | > 62.5 | > 62.5 |  | 31.3 (≈ 11.9 µg/mL) | > 62.5 | 12.2 |  | > 62.5 |  |  |  | 
14 | CC1CCCCN1CCCOc1ccc(F)cc1 (stereo not given) | 15.6 (≈ 3.92 µg/mL) | 15.6 (≈ 3.92 µg/mL) |  | 7.8 (≈ 1.96 µg/mL) | > 62.5 | > 200 |  | 7.8 (≈ 1.96 µg/mL) |  |  |  | 
15 | O=C(CCCN1CCC(O)(c2ccccc2)CC1)c1ccc(F)cc1 | > 62.5 | > 62.5 |  | > 62.5 | > 62.5 | 0.85 |  | > 62.5 |  |  |  | 
16 | CC1CC(C)CN(CCCOc2ccc(F)cc2)C1 (stereo not given) | 62.5 (≈ 16.6 µg/mL) | > 62.5 |  | 62.5 (≈ 16.6 µg/mL) | > 62.5 | 42 |  | > 62.5 |  |  |  | 
17 | O=C(CCCN1CCC(O)(c2ccc(F)cc2)CC1)c1ccccc1 | > 62.5 | > 62.5 | 10 | > 62.5 | > 62.5 | 3.1 | ≤ 1.25 | > 62.5 |  |  |  | 
18 | CC(=O)CCCN1CCC(O)(c2ccc(Cl)cc2)CC1 | > 62.5 | > 62.5 |  | > 62.5 | > 62.5 | 40 |  | > 62.5 |  |  |  | 
19 | CC(C)(C)c1ccc(C(=O)CCCN2CCC(O)(c3ccc(F)cc3)CC2)cc1 | 62.5 (≈ 24.8 µg/mL) | 31.3 (≈ 12.4 µg/mL) |  | 15.6 (≈ 6.2 µg/mL) | > 62.5 | 200 |  | 31.3 (≈ 12.4 µg/mL) | 50 | 48 | 4 | 16
20 | CC1CC(C)CN(CCCC(=O)c2ccc(C(C)(C)C)cc2)C1 (stereo not given) | 62.5 (≈ 19.7 µg/mL) | 62.5 (≈ 19.7 µg/mL) |  | 31.3 (≈ 9.88 µg/mL) | 62.5 (≈ 19.7 µg/mL) | 200 |  | 62.5 (≈ 19.7 µg/mL) |  |  |  | 
21 | O=C(CCCN1CCC(O)(c2ccc(Br)cc2)CC1)c1ccc(Br)cc1 | 31.3 (≈ 15.1 µg/mL) | > 62.5 | > 10 | 7.8 (≈ 3.75 µg/mL) | > 62.5 | > 200 | ≤ 1.25 | > 62.5 |  |  |  | 
22 | O=C(CCCN1CCC(O)CC1)c1ccc(F)cc1 | > 62.5 | > 62.5 |  | > 62.5 | > 62.5 | 0.69 |  | > 62.5 |  |  |  | 
23 | Cc1ccc(C(=O)CCCN2CCC(O)(c3ccc(Cl)cc3)CC2)cc1 | 62.6 (≈ 23.3 µg/mL) | > 62.5 |  | 31.3 (≈ 11.6 µg/mL) | > 62.5 | 100 |  | > 62.5 |  |  |  | 
24 | CC(C)c1ccc(C(=O)CCCN2CCC(O)(c3ccc(Cl)cc3)CC2)cc1 | 15.6 (≈ 6.24 µg/mL) | > 62.5 |  | 7.8 (≈ 3.12 µg/mL) | 31.3 (≈ 12.5 µg/mL) | > 200 |  | 7.8 (≈ 3.12 µg/mL) |  |  |  | 
25 | Fc1ccc(OCCCN2CCC(c3ccccc3)CC2)cc1 | > 62.5 | > 62.5 |  | 31.3 (≈ 9.81 µg/mL) | 62.5 (≈ 19.6 µg/mL) | 14 |  | 62.5 (≈ 19.6 µg/mL) |  |  |  | 
26 | O=C(CN1CCC(O)(c2ccc(Cl)cc2)CC1)c1ccc(F)cc1 | > 62.5 | > 62.5 |  | > 62.5 | > 62.5 | 100 |  | > 62.5 |  |  |  | 

— ChEMBL document CHEMBL5107950, “Structure-based design of haloperidol analogues as inhibitors of acetyltransferase Eis from Mycobacterium tuberculosis to overcome kanamycin resistance” (RSC Med Chem, 2021)
